Screens deposited in PubChem BioAssay by several laboratories.
Autophagy mod – autophagy modulation, high-content screen | MEF GFP-LC3 puncta imaging; test concentration mostly 10 µM | calls only at 10 µM (by protocol) | 190,000 compounds, 0.98% hits;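 active = percentage of spot-positive cells more than 3 SD above its plate mean, without a fluorescence outlier flag or 80% toxicity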;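 also: spot-positive cell cutoff set from DMSO-treated cells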
HCT116 PTEN-null – PTEN-deleted cell growth suppression. 140,000 compounds, 1.2% hits. HCT116 PTEN-null viability, CellTiter-Glo, 60 h; active compounds read low. viability, % at 10 µM;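 active = viability at or below a set limit, 4 SD under the median of all tested compounds, cut at about 3.7% in these data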;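 also: PTEN knockout HCT116 line with beta catenin targeted HCT116 as companion control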
Lmaj promast – Leishmania major promastigote growth inhibition | Leishmania major promastigotes, resazurin fluorescence viability | inhibition, % at 10 µM | 200,000 compounds, 9% hits; in the data active = inhibition above about 50%;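 also: promastigotes grown with compound for 44 hours at 28 °C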
Dynein cargo inh – dynein cargo transport inhibition. 3617.4 mouse cells, GR-EGFP nuclear translocation imaging; test concentration mostly 20 µM; stimulated with dexamethasone, 1 µM; active compounds read low. z-score, hits read low. 220,000 compounds, 0.47% hits. AID 1381;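 active = plate z-score of nuclear minus cytoplasmic receptor signal below a set negative limit, without overly bright fluorescence or cell loss, cut at about -3.5 in these data, passing the limit was not always enough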;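 also: z-score of nuclear minus cytoplasmic ring GR-EGFP intensity difference per well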
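medium = tetracycline-free induction medium containing charcoal-stripped FBS | also added = 1.0 µM final dexamethasone stimulus | schedule = 48 h induction, 1 h compound, 30 min dex at 37 °C | technique = fixed, Hoechst-stained cells imaged at 10x for EGFP | measure = GR-EGFP nuclear translocation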
HCT116 bCat-KO – beta-catenin-lacking colon tumor cell growth suppression. HCT116 beta-catenin knockout viability, CellTiter-Glo, 60 h; active compounds read low. viability, % at 10 µM. 140,000 compounds, 1.5% hits. AID 818;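 active = viability at or under a set limit, the compound median less 4 SD, cut at about 6% in these data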;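 also: 0% = Hyamine 1622 control at 20 µM and 100% = untreated cell control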
Active calls of the source: *; i = inactive; / = no result given; + = active, no number. Only some compounds are listed: those with a hit (about 9.2% of all), similar ones and a draw of the others.

SMILES | Autophagy mod | HCT116 PTEN-null | Lmaj promast | Dynein cargo inh | HCT116 bCat-KO
Cc1sc2ncnc(N3CCN(C(=O)c4ccco4)CC3)c2c1C | i | / | 9.5 | 1.01 | /
CSCc1ccc(C(=O)NCc2ccc(F)cc2)cc1 | i | 103.3 | 56.0* | -0.371 | 94.9
Cc1cnn(Cc2cccnc2)c1N | / | / | / | 0.259 | /
COc1ccc(C=O)cc1OS(=O)(=O)c1ccccc1[N+](=O)[O-] | i | 94.1 | 90.4* | 0.226 | 96.2
CN1CCN(c2ccccc2NC(=O)c2ccc(OCc3ccccc3)cc2)CC1 | i | 6.4 | 20.2 | -0.356 | 3.4*
COc1ccccc1CNC(=O)c1nn(-c2ccc(C)cc2)c(=O)c2c1c1ccccc1n2C | i | 63.6 | 5.0 | -0.899 | 67.1
Cc1nc2cc(-c3ccccc3)nn2c(C)c1CCC(=O)NC(C)c1ccc2c(c1)OCCO2 (stereo not drawn) | i | 86.5 | 95.4* | -0.51 | 91.5
O=C(CCN1CCc2ccccc21)c1ccc2c(c1)OCCO2 | i | 12.4 | 5.6 | 0.354 | 11.6
COc1ccc(O)c(/C=N/NC(=S)Nc2cccnc2)c1 | i | / | 94.1* | 0.104 | /
COc1cc(C(=O)O/N=C2/C=C(C)C(=O)C=C2C)cc(OC)c1OC | i | 6.3 | 93.5* | -1.11 | 3.6*
CC(=O)c1ccc(N2CCN(C(=O)Nc3ccc(C(C)C)cc3)CC2)cc1 | i | / | 64.6* | -0.636 | /
CCOC(=O)C1CCC(CNCc2ccc(Cl)cc2)CC1 (stereo not drawn) | i | 86.9 | 92.2* | 0.383 | 91.0
O=C1CC(NCc2ccncc2)C(=O)N1c1ccccc1 (stereo not drawn) | i | 91.1 | -2.1 | -0.625 | 86.9
CC1CCCN(CC(O)COCC2COc3ccccc3O2)C1 (stereo not drawn) | i | 96.1 | 85.9* | -0.781 | 96.2
O=c1ccnc(Nc2ccc3c(c2)OCCO3)[nH]1 | i | / | -2.3 | -0.184 | /
CC(C(=O)Nc1cccnc1)C1Sc2ccccc2NC1=O (stereo not drawn) | i | / | -5.0 | -0.147 | /
COc1ccc(NC(=O)c2c3c(nc4ccccc24)CCN(Cc2ccccc2)C3)c(OC)c1 | i | / | 1.8 | -0.965 | /
OC(COc1ccccc1)Cn1c2ccccc2c2ccccc21 (stereo not drawn) | i | 67.9 | 69.6* | -0.126 | 78.1
Cc1cc(OCCCCCNCCO)cc(C)c1Cl | i | 3.6* | 98.1* | -0.018 | 14.0
CC(=O)c1c(C)[nH]c(C(=O)CN2C(=O)NC(C)(c3ccc(C)cc3)C2=O)c1C (stereo not drawn) | + | / | 1.5 | -0.368 | /
O=S(=O)(c1ccc(Cl)cc1)n1c(Cc2ccccc2)nc2ccccc21 | i | 96.8 | 41.9 | 0.00421 | 101.9
COc1cccc(/C=C2\C(=O)N(c3cccc(C)c3)C(=O)c3ccccc32)c1 | i | 91.4 | 73.1* | -1.45 | 90.8
Cc1ccc[n+](-c2[nH]c(=O)sc2/C=N/NC(=O)c2ccccc2[O-])c1 | i | 87.6 | -4.7 | 0.385 | 88.3
N#C/C(=C\c1cccc([N+](=O)[O-])c1)C(=O)NCc1cccnc1 | i | 77.7 | 41.2 | 0.27 | 80.7
COc1ccccc1N=C(C)C1=C(O)CC(c2ccccc2)CC1=O (stereo not drawn) | + | / | 53.0* | 2.6 | /
SMILES | Autophagy mod | HCT116 PTEN-null | Lmaj promast | Dynein cargo inh | HCT116 bCat-KO
O=C(Nc1cccc(Cl)c1)N1CCCC1 | i | 95.1 | 99.7* | 0.389 | 99.4
CCc1ccccc1N1CN(Cc2cccnc2)CNC1=S | / | / | / | 0.0814 | /
Clc1ccc(OCc2nnc(SCCN3CCCCC3)n2Cc2ccco2)cc1 | i | 16.4 | 100.5* | 1.44 | 9.6
COc1ccc(C(=O)Nc2ccccc2C(=O)O)cc1NC(=O)C(c1ccccc1)c1ccccc1 | / | / | / | -0.411 | /
Cc1ccc(Cl)cc1N(CC(=O)Nc1cccc(N(C)S(C)(=O)=O)c1)S(C)(=O)=O | i | / | 2.8 | 1.94 | /
COc1ccc(NC(=S)N2CCN(CCN3C(=O)c4cccc5cccc(c45)C3=O)CC2)cc1 | i | / | -6.5 | 0.735 | /
Cc1nnc(SCc2nc3ccccc3s2)n1-c1ccccc1 | i | 82.5 | -4.7 | -0.892 | 88.7
O=C(NCCCN1CCN(c2cccc(Cl)c2)CC1)c1ccc(N2CCCC2=O)cc1 | i | 82.3 | 97.5* | -0.881 | 67.1
COc1c(/C=N/NC(=O)c2ccncc2)c(CCN(C)C(C)=O)cc2c1OCO2 | / | / | / | -0.335 | /
Cc1ccc(-c2nc3ccc([N+](=O)[O-])cc3[nH]2)cc1 | i | / | 41.1 | -0.0068 | /
CCCN1CCC(NC(=S)Nc2cccc(Cl)c2Cl)CC1 | i | / | 81.5* | -0.297 | /
NC(=O)CCC(NC(=O)c1ccc(Cl)cc1)C(=O)O (stereo not drawn) | i | / | 1.9 | 0.522 | /
CCOC(=O)c1c(-c2ccccc2)csc1NC(=O)c1ccc(S(=O)(=O)N2CCOCC2)cc1 | i | 68.9 | 9.0 | 0.013 | 79.0
CC(=O)c1cccc(NC(=O)c2ccco2)c1 | i | 107.8 | 14.8 | 1.66 | 105.2
O=C(Cc1ccc(-n2cccc2)cc1)N1CCc2ccccc21 | i | 107.7 | -6.2 | -0.0216 | 91.4
O=C1S/C(=C\c2ccc(N3CCOCC3)o2)C(=O)N1c1ccccc1 | + | / | 21.4 | -1.37 | /
Cc1c(Cl)c(=O)oc2cc(OCC(=O)NCc3cccs3)ccc12 | i | 93.2 | 62.3* | -0.467 | 88.8
CCN(C(=O)c1cnc(N2CCN(c3ncccn3)CC2)c2ccccc12)c1cccc(Cl)c1 | i | 5.4 | -14.9 | 0.312 | 4.0*
O=C1N(CCCN2C(=O)C3(OCCO3)c3ccccc32)c2ccccc2C12OCCO2 | i | 104.1 | 10.7 | 0.814 | 96.2
COc1ccc(-c2ccc(C#N)c(SCC(=O)NCCc3ccccc3)n2)cc1OC | i | 4.0 | -3.5 | 1.21 | 5.7*
CCOc1ccccc1NC(=O)Cn1nnc(-c2ccc(OCC)c(OCC)c2)n1 | i | 2.8* | 1.3 | 0.307 | 2.0*
CC(=O)NC1CC2CCC(C1)N2Cc1ccc(C)cc1 (stereo not drawn) | i | / | 89.8* | -0.596 | 87.6
Cc1ccc(-c2nn(-c3ccccc3)cc2/C=C(\C#N)C(=O)NCc2ccccc2)cc1 | i | 72.2 | 43.3 | -1.07 | 72.2
O=C(c1cn(-c2ccccc2)nc1-c1ccc(Cl)cc1)N1CCOCC1 | i | 82.2 | 2.9 | -0.886 | 89.6
O=C(C1CCN(Cc2ccc(OCc3ccccc3)cc2)CC1)N1CCCC1 | i | 83.7 | -6.0 | -0.962 | 75.9
